≈ marks a conversion by molar mass, not a printed value.
Tests used:
[1] = Selectivity index, ratio of IC50 for human THP1 cells to MIC for Mycobacterium tuberculosis; assay type: functional, THP-1
[2] = system: Mycobacterium tuberculosis; experiment: Antitubercular activity against Mycobacterium tuberculosis H37Ra after 7 days; assay type: functional; settings: 168 h
[3] = system: Mycobacterium tuberculosis; experiment: Antitubercular activity against Mycobacterium tuberculosis H37Rv ATCC 25618 after 2 weeks; assay type: functional; settings: 336 h
[4] = system: Mycobacterium tuberculosis; experiment: Antitubercular activity against Mycobacterium tuberculosis H37Rv ATCC 25618 after 7 days; assay type: functional; settings: 168 h
[5] = system: Mycobacterium tuberculosis; experiment: Ratio of MBC to MIC for Mycobacterium tuberculosis H37Rv; assay type: functional
In short: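 H37Rv MBC obtained by subculturing MIC-assay cultures onto drug-free solid medium and counting CFU. The ratio relates this MBC to the MIC for the same strain.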

[6] = system: Mycobacterium tuberculosis; experiment: Antitubercular activity against drug-sensitive Mycobacterium tuberculosis by radiometric BACTEC460 method; assay type: functional

Row | SMILES | Ratio [1] | MIC [2] [µM] | MBC [3] [µg/mL] | MIC [4] | Ratio [5] | MIC [6] [µg/mL]
1 | O[C@@H](CNCCNC[C@H](O)COC(c1ccco1)c1ccco1)COC(c1ccco1)c1ccco1 | >10 | 25 (≈ 12.5 µg/mL) | – | – | – | –
2 | Cc1ccc(C(OC[C@@H](O)CNCCNC[C@H](O)COC(c2ccc(C)cc2)c2ccc(C)cc2)c2ccc(C)cc2)cc1 | >10 | 5.24 (≈ 3.13 µg/mL) | 6.25 (≈ 10.5 µM) | 3.13 µg/mL | 2 | –
3 | O[C@H](CNCCNC[C@@H](O)COC(c1ccc(Br)cc1)c1ccc(Br)cc1)COC(c1ccc(Br)cc1)c1ccc(Br)cc1 | >10 | 7.34 (≈ 6.29 µg/mL) | – | – | – | –
4 | CCOc1ccc(C(OC[C@@H](O)CNCCNC[C@H](O)COC(c2ccc(OCC)cc2)c2ccc(OCC)cc2)c2ccc(OCC)cc2)cc1 | >10 | 8.72 (≈ 6.25 µg/mL) | – | – | – | –
5 | COCOc1ccc(C(OC[C@H](O)CNCCNC[C@@H](O)COC(c2ccc(OCOC)cc2)c2ccc(OCOC)cc2)c2ccc(OCOC)cc2)cc1 | >10 | 8 (≈ 6.25 µg/mL) | – | – | – | –
6 | Cc1ccc(C(OC[C@H](O)CNCCNC[C@@H](O)COC(c2ccc(C)cc2)c2ccc(C)cc2)c2ccc(C)cc2)cc1 | >10 | 5.24 (≈ 3.13 µg/mL) | 6.25 (≈ 10.5 µM) | 3.13 µg/mL | 2 | –
7 | COc1ccc(C(OC[C@@H](O)CNCCNC[C@H](O)COC(c2ccc(OC)cc2)c2ccc(OC)cc2)c2ccc(OC)cc2)cc1 | >10 | 4.73 (≈ 3.13 µg/mL) | 25 (≈ 37.8 µM) | 3.13 µg/mL | 8 | –
8 | COCOc1ccc(C(OC[C@@H](O)CNCCNC[C@H](O)COC(c2ccc(OCOC)cc2)c2ccc(OCOC)cc2)c2ccc(OCOC)cc2)cc1 | >10 | 8 (≈ 6.25 µg/mL) | – | – | – | –
9 | O[C@@H](CNCCNC[C@H](O)COC(c1ccc(Br)cc1)c1ccc(Br)cc1)COC(c1ccc(Br)cc1)c1ccc(Br)cc1 | >10 | 3.67 (≈ 3.14 µg/mL) | 25 (≈ 29.2 µM) | 3.13 µg/mL | 8 | –
10 | CCOc1ccc(C(OC[C@H](O)CNCCNC[C@@H](O)COC(c2ccc(OCC)cc2)c2ccc(OCC)cc2)c2ccc(OCC)cc2)cc1 | >10 | 8.72 (≈ 6.25 µg/mL) | – | – | – | –
11 | CC(C)(C)c1ccc(C(OC[C@H](O)CNCCNC[C@@H](O)COC(c2ccc(C(C)(C)C)cc2)c2ccc(C(C)(C)C)cc2)c2ccc(C(C)(C)C)cc2)cc1 | >10 | 32.7 (≈ 25 µg/mL) | – | – | – | –
12 | O[C@H](CNCCNC[C@@H](O)COC(c1ccco1)c1ccco1)COC(c1ccco1)c1ccco1 | >10 | 50 (≈ 25 µg/mL) | – | – | – | –
13 | Cc1ccc(C(OC[C@@H](O)CN2CCN(C[C@H](O)COC(c3ccc(C)cc3)c3ccc(C)cc3)CC2)c2ccc(C)cc2)cc1 | >10 | 40.1 (≈ 25 µg/mL) | – | – | – | –
14 | O[C@@H](COC(c1ccc(Br)cc1)c1ccc(Br)cc1)CN1CCN(C[C@@H](O)COC(c2ccc(Br)cc2)c2ccc(Br)cc2)CC1 | >10 | 28.3 (≈ 25 µg/mL) | – | – | – | –
15 | Cc1ccc(C(OC[C@H](O)CN2CCN(C[C@@H](O)COC(c3ccc(C)cc3)c3ccc(C)cc3)CC2)c2ccc(C)cc2)cc1 | 12 | 2.5 (≈ 1.56 µg/mL) | 6.25 (≈ 10 µM) | 1.56 µg/mL | 4 | 3.13 (≈ 5.03 µM)
16 | Cc1ccc(C(OC[C@@H](O)CN2CCCN(C[C@H](O)COC(c3ccc(C)cc3)c3ccc(C)cc3)CC2)c2ccc(C)cc2)cc1 | 30.77 | 1.22 (≈ 0.777 µg/mL) | 1.56 (≈ 2.45 µM) | 0.78 µg/mL | 2 | 0.78 (≈ 1.22 µM)
17 | CC(C)Oc1ccc(C(OC[C@@H](O)CNCCNC[C@H](O)COC(c2ccc(OC(C)C)cc2)c2ccc(OC(C)C)cc2)c2ccc(OC(C)C)cc2)cc1 | >10 | 16.2 (≈ 12.5 µg/mL) | – | – | – | –
18 | O[C@H](COC(c1ccc(Br)cc1)c1ccc(Br)cc1)CN1CCN(C[C@H](O)COC(c2ccc(Br)cc2)c2ccc(Br)cc2)CC1 | >10 | 28.3 (≈ 25 µg/mL) | – | – | – | –
19 | O[C@H](CNCCNC[C@@H](O)COC(c1cccs1)c1cccs1)COC(c1cccs1)c1cccs1 | >10 | 22.1 (≈ 12.5 µg/mL) | – | – | – | –
20 | COc1ccc(C(OC[C@H](O)CNCCNC[C@@H](O)COC(c2ccc(OC)cc2)c2ccc(OC)cc2)c2ccc(OC)cc2)cc1 | >10 | 9.46 (≈ 6.25 µg/mL) | – | – | – | –
21 | CC(C)Oc1ccc(C(OC[C@H](O)CNCCNC[C@@H](O)COC(c2ccc(OC(C)C)cc2)c2ccc(OC(C)C)cc2)c2ccc(OC(C)C)cc2)cc1 | >10 | 8.09 (≈ 6.25 µg/mL) | – | – | – | –
22 | O[C@@H](CNCCNC[C@H](O)COC(c1cccs1)c1cccs1)COC(c1cccs1)c1cccs1 | >10 | 22.1 (≈ 12.5 µg/mL) | – | – | – | –
23 | COc1ccc(C(OC[C@@H](O)CNCCNC[C@H](O)COC(c2ccc(OC)c(OC)c2)c2ccc(OC)c(OC)c2)c2ccc(OC)c(OC)c2)cc1OC | >10 | 16 (≈ 12.5 µg/mL) | – | – | – | –
24 | O[C@H](CNCCNC[C@@H](O)COC(c1ccc2c(c1)OCCO2)c1ccc2c(c1)OCCO2)COC(c1ccc2c(c1)OCCO2)c1ccc2c(c1)OCCO2 | >10 | 16.2 (≈ 12.5 µg/mL) | – | – | – | –
25 | O[C@H](CNCCNC[C@@H](O)COC(c1ccc2c(c1)OCO2)c1ccc2c(c1)OCO2)COC(c1ccc2c(c1)OCO2)c1ccc2c(c1)OCO2 | >10 | 17.4 (≈ 12.5 µg/mL) | – | – | – | –
26 | O[C@@H](CNCCNC[C@H](O)COC(c1ccc2c(c1)OCO2)c1ccc2c(c1)OCO2)COC(c1ccc2c(c1)OCO2)c1ccc2c(c1)OCO2 | >10 | 8.72 (≈ 6.25 µg/mL) | – | – | – | –
27 | COc1ccc(C(OC[C@H](O)CNCCNC[C@@H](O)COC(c2ccc(OC)c(OC)c2OC)c2ccc(OC)c(OC)c2OC)c2ccc(OC)c(OC)c2OC)c(OC)c1OC | >10 | 13.9 (≈ 12.5 µg/mL) | – | – | – | –
28 | CC(C)(C)c1ccc(C(OC[C@@H](O)CNCCNC[C@H](O)COC(c2ccc(C(C)(C)C)cc2)c2ccc(C(C)(C)C)cc2)c2ccc(C(C)(C)C)cc2)cc1 | >10 | 16.3 (≈ 12.5 µg/mL) | – | – | – | –
29 | Cc1ccc(C(OC[C@H](O)CN2CCCN(C[C@@H](O)COC(c3ccc(C)cc3)c3ccc(C)cc3)CC2)c2ccc(C)cc2)cc1 | 26.92 | 1.22 (≈ 0.777 µg/mL) | 3.13 (≈ 4.91 µM) | 0.78 µg/mL | 4 | 0.78 (≈ 1.22 µM)
30 | CC[C@@H](CO)NCCN[C@@H](CC)CO [ETHAMBUTOL] | – | – | 3.13 (≈ 15.3 µM) | 7.64 µM | – | 3.13 (≈ 15.3 µM)
